# Results taken from ChEMBL document CHEMBL1149461, “Synthesis and structure-activity relationship studies of CD4 down-modulating cyclotriazadisulfonamide (CADA) analogues” (J Med Chem, 2006).
# pIC50: −log10 of the molar value.
# Legend:
# MT4 [1] = assay: Inhibition of CD4 antigen expression in MT4 cells; type: functional, cell-based; conditions: Homo sapiens; for pIC50: read-out: IC50; for IC50: read-out: Log IC50 (converted)
# How it was run: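 MT-4 cells were labelled with FITC-conjugated anti-CD4 mAb to read surface CD4 by mean fluorescence intensity. IC50 is the concentration giving 50% loss of cell-surface CD4. Top concentrations tested were 15 or 75 µM. Where 50% reduction was not reached, the value is reported as a lower limit based on the highest concentration used.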
# [2] = test system: Human immunodeficiency virus 1; assay: Antiviral activity against HIV1 NL4.3 in MT4 cells; type: functional, organism-based; conditions: Human immunodeficiency virus 1, NL4.3, MT4
# MT4 [3] = assay: Cytotoxicity against MT4 cells; type: functional; conditions: Homo sapiens
SMILES,pIC50 (MT4 [1]),IC50 (MT4 [1]),pIC50 [2],CC50 (MT4 [3])
C=C1CN(S(=O)(=O)c2ccc(C)cc2)CCCN(Cc2ccccc2)CCCN(S(=O)(=O)c2cccc3c(N(C)C)cccc23)C1,5.89,1.29 µM,5.02,> 75 µM
C=C1CN(S(=O)(=O)c2ccc(OC)cc2)CCCN(Cc2ccccc2)CCCN(S(=O)(=O)c2ccc(OC)cc2)C1,6.66,0.219 µM,6.21,26 µM
C=C1CN(S(=O)(=O)c2ccc(OC)cc2)CCCN(CCC(C)C)CCCN(S(=O)(=O)c2ccc(OC)cc2)C1,6.54,0.288 µM,6.20,53 µM
C=C1CN(S(=O)(=O)c2ccc(C)cc2)CCCN(CC2CCCCC2)CCCN(S(=O)(=O)c2cccc3c(N(C)C)cccc23)C1,6.21,0.617 µM,5.74,49 µM
C=C1CN(S(=O)(=O)c2ccc(Br)cc2)CCCN(C(=O)OCC)CCCN(S(=O)(=O)c2ccc(Br)cc2)C1,4.91,12.3 µM,–,29 µM
C=C1CN(S(=O)(=O)c2ccc(OC)cc2)CCCNCCCN(S(=O)(=O)c2ccc(OC)cc2)C1,5.28,5.25 µM,5.20,43 µM
